Consider eleven compounds from ChEMBL document CHEMBL3244196, “Synthesis and analgetic activity of 1,2,3,4,5,6-hexahydro-1,6-methano-3-benzozocines” (J Med Chem, 1978).

For data set [1], the species on record is Mus musculus. Put plainly: Analgesic activity in mouse by Eddy hot-plate method. Type of data set: functional.
The subject of data set [2] is Mus musculus. Put plainly: Analgesic activity in sc dosed mouse by Eddy hot-plate method. Type of data set: functional. For orientation: Thermal pain tests record how soon the animal reacts.
Data set [3] concerns Rhesus monkey. The experiment in a line: Toxicity in rhesus monkey assessed as physical drug dependence liability at 2 to 4 mg/kg by single dose suppression analysis. Type of data set: organism-based, Macaca mulatta. More on the design: dose 2-4 mg/kg. The note with it: in vivo. A digest of the protocol: (§1)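 Rhesus monkeys addicted to morphine; single-dose suppression study scoring whether the test dose supports morphine dependence, i.e. suppresses withdrawal signs. Dose range 2-4 or 2-8 mg/kg, as given in each line.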

Data set [4] deals with Rhesus monkey. Put plainly: Psychotomimetic activity in morphine-dependent nonwithdrawn rhesus monkey assessed as antagonist activity by measuring precipitation of withdrawal symptoms at 2 to 4 mg/kg. The note with it: in vivo. Further details: dose 2-4 mg/kg. Type of data set: organism-based, Macaca mulatta.
Data set [5] concerns Rhesus monkey. Put plainly: Toxicity in rhesus monkey assessed as physical drug dependence liability at 2 to 8 mg/kg by single dose suppression analysis. Further details: dose 2-8 mg/kg. Type of data set: organism-based, Macaca mulatta. To be noted: in vivo. The gist of the method: as §1
Data set [6] has as its system Rhesus monkey. Put plainly: Psychotomimetic activity in morphine-dependent nonwithdrawn rhesus monkey assessed as antagonist activity by measuring precipitation of withdrawal symptoms at 2 to 8 mg/kg. In kind it is organism-based, Macaca mulatta. More on the design: dose 2-8 mg/kg. The note with it: in vivo.

Active and inactive are the calls of the source. The rule behind the calls is not given here.

Usually ED50 stands for the midpoint of the dose-response relation. On to `c1ccc(CCN2CCC3CC(C2)c2ccccc23)cc1` (configuration not stated), for which, in data set [1], the ED50 stood at 8.8 mg/kg.
In turn, `COc1ccc2c3c1O[C@H]1[C@@H](O)C=C[C@H]4[C@@H](C2)N(C)CC[C@@]341` [CODEINE] registered a median effective dose (ED50) in data set [1] of 7.5 mg/kg.
As to `CN1CCC2CC1Cc1ccccc12` (configuration not stated), it took a dose of 11.2 mg/kg to reach the 50% effect level in data set [1] (ED50).
`C=CCN1CCC2CC(C1)c1ccccc12` (configuration not stated) had a median effective dose (ED50) in data set [1] of 19.4 mg/kg.
On to `CN1CCC2CC(C1)c1ccccc12` (configuration not stated), for which the 50% effective dose (ED50) in data set [1] stood at 4.2 mg/kg; in data set [2] it was 8.2 mg/kg. Also, the Activity result in data set [3] and in data set [4] was “Non-toxic” in each case.
Consider `CC1CCN(C)CCc2ccc(O)cc21` (configuration not stated), for which, in data set [1], the ED50 was found to be 12.5 mg/kg.
Same read-out and setting: next, `CN1CC[C@@H]2CC1Cc1ccc(O)cc12`: 4.5 mg/kg; `CCCN1CCC2CC(C1)c1ccccc12` (configuration not stated): 16.2 mg/kg.
The same measure, in the same setting: next, `CN1CC[C@]23c4c5ccc(O)c4O[C@H]2[C@@H](O)C=C[C@H]3[C@H]1C5` [MORPHINE]: 1.2 mg/kg.
Take `CC(C)=CCN1CCC2CC(C1)c1ccccc12` (configuration not stated): the ED50 result in data set [1] is “inactive”.
Consider `c1ccc2c(c1)C1CCNCC2C1` (configuration not stated), for which the ED50 in data set [1] came to 4.9 mg/kg; in data set [2] it was 6.1 mg/kg. Also, the Activity entry in data set [5] and in data set [6] was “Non-toxic” throughout.
